According to article PMC12315948 (The FASEB Journal, 2021):

Key:
HeLa cells [1] = format: cell-based; details: 24 h treatment, 2 h 2.5 µg/mL pyolysin, MTT
Summary of the method: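 HeLa cells grown in DMEM with 10% FBS were seeded at 50,000 cells/mL. At 90% confluence they were treated in serum-free medium with vehicle, 100 µM test compound or 10 µM zaragozic acid, for 24 h or for indicated times. Cells were then challenged for 2 h with control medium or 2.5 µg/mL pyolysin. MTT (1 mg/mL, 2 h) was read at OD570 after DMSO lysis. Values are percentage of control; 4 independent experiments.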

squalene synthase = squalene synthase cell free assay; cited from earlier work
A549 cells = test: Cytoprotection of A549 cells against streptolysin O; format: cell-based, human; details: 24 h: 100 µM MPEX098 or 10 µM zaragozic acid; 2 h challenge
Summary of the method: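 A549 cells were grown in RPMI1640 with 5% FBS, 1% antibiotic-antimycotic and 1% glutamine, then seeded at 50,000 cells/mL. At 90% confluence they were given serum-free medium with vehicle or treatment for 24 h, then challenged 2 h with graded streptolysin O. Viability was read by MTT (1 mg/mL, 2 h, DMSO lysis, OD570). LDH in supernatants was read by the INT/PMS lactate assay at OD450, initially and after 30 min at 37°C, against NADH standards.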

HeLa cells [2] = test: Cytotoxicity per se in HeLa cells, MTT assay, control challenge; format: cell-based
Summary of the method: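 HeLa cells were seeded at 50,000 cells/mL in DMEM with 10% FBS. At 90% confluence they received serum-free medium with vehicle, 100 µM test compound or zaragozic acid for 24 h. They were then given a 2 h control-medium challenge without toxin. Viability was measured by MTT (1 mg/mL, 2 h; DMSO lysis; OD570) as percentage of control. Each point is one independent passage (n = 12).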

Row | Compound | cytoprotection against pyolysin by isoprenoid treatment (HeLa cells [1]) | IC50 (squalene synthase) [nM] | protection of A549 cells against streptolysin O (A549 cells) | cytotoxic concentration per se (HeLa cells [2]) [µM] | cell toxicity per se (HeLa cells [2]; MTT assay, control challenge, 100 µM MPEX098 or 10 µM zaragozic acid, 24 h, n = 12) [%]
1 | CC(C)=CCC/C(C)=C/CC/C(C)=C/CC/C(C)=C/COP(=O)(O)OP(=O)(O)O [geranylgeranyl diphosphate] | increased cytoprotection against pyolysin |  |  |  | 
2 | C=C(CC[C@]12O[C@H](C(=O)O)[C@@](O)(C(=O)O)[C@](C(=O)O)(O1)[C@H](OC(=O)/C=C/[C@@H](C)C[C@@H](C)CC)[C@H]2O)[C@@H](OC(C)=O)[C@H](C)Cc1ccccc1 [Zaragozic acid, zaragozic acid] |  | […] | protected A549 cells against a range of concentrations of streptolysin O | […] | 13 ± 3
3 | CC(C)=CCC/C(C)=C/CC/C(C)=C/CO[P@@](=O)(O)OP(=O)(O)O (stereo in doubt) [farnesyl diphosphate] | but not farnesyl diphosphate (P = .12) increased cytoprotection |  |  |  | 
